From PubChem BioAssay
Most compounds without a hit are left out; they make up all but 1.1% or so of the library.
SENP1 inh: SENP1 (human) catalytic domain inhibition. Q9P0U3. recombinant SENP1 catalytic domain, CyPet-SUMO1-YPet FRET cleavage. inhibition, % at 10 µM. 360,000 compounds, 0.21% hits;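 active means inhibition at least 30% at 10 µM, raw YFP signal under a set limit, fluorescence ratio 0.5 to 1.5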;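 further: 0% = enzyme with DMSO and 100% = no enzyme wells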
Target sequence (Q9P0U3 419-644 limits assumed): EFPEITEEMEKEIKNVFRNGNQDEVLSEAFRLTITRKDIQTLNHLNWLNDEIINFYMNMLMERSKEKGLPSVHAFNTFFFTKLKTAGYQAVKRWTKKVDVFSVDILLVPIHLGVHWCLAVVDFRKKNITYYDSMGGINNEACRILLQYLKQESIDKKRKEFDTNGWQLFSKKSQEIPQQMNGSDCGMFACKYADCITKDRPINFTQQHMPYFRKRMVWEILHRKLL
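system = hSENP1 catalytic domain, recombinant | reagent = SFCypet-SUMO1-SFYpet substrate at 25 nM | doses = one dose per compound, 10 µM, 0.5% DMSO | incubation = enzyme reaction for 50 min at room temperature, dark | measured by = FRET, CFP and YFP emission | controls = no-enzyme low, enzyme-DMSO high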
FAS TE block: inhibitors of human fatty acid synthase thioesterase domain. P49327. recombinant FAS-TE, OMFH fluorogenic substrate, fluorescence endpoint. inhibition, % at 15 µM. 360,000 compounds, 0.67% hits;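 active means compounds whose normalised, plate-corrected inhibition of enzyme fluorescence in the single-dose primary screen is 50% or more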;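 further: 0% = DMSO with enzyme and 100% = substrate without enzyme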
Arr AP2 block: human beta-arrestin and AP2 interaction inhibition | FITC-arrestin peptide / GST-AP2 beads, flow cytometry; AP2 beta2 appendage carries R879A mutation | inhibition, % at 10 µM | 340,000 compounds, 0.31% hits | AID 504490;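 active means inhibition above a set limit, near 3 SD of compounds lacking own fluorescence, cut at about 54% in these data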;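 further: plate controls were DMSO wells for no effect and 5 µM unlabelled arrestin peptide for full effect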
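Material – GST-tagged AP2 beta2-adaptin appendage (R879A) on 4 µm glutathione beads · Probe or stimulus – fluorescein-tagged arrestin peptide at 50 nM final · Timing – 12 min plus 1 h, RT · Detection – bead flow cytometry, FITC channel · Read-out basis – inhibition as reduced fluorescein signal on beads, percent · Medium – PBS plus Tween 20 (0.05%) and BSA (0.1%)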
GASC-1 inh: human JMJD2C demethylase inhibition; Q9H3R0; GST-JMJD2C(1-420) H3K9me3 demethylation, DELFIA europium; inhibition, % at 2.35 µM; 330,000 compounds, 0.069% hits; AID 2099;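 active means more than half of a compound's replicate wells show inhibition beyond 50%, single wells judged on their own value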;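 further: signal counts dimethyl H3K9 product captured on neutravidin plate; 0% = median of DMSO wells and 100% = 0.3 times that DMSO median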
FAS-TE conf: confirmation of human fatty acid synthase thioesterase inhibitors; 2,300 compounds, 45% hits; shares compounds with FAS TE block; recombinant FAS-TE, OMFH fluorogenic substrate, fluorescence; inhibition, % at 15 µM;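 active means compounds inhibiting the enzyme by at least 50% at 15 µM in any one of the replicates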;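 further: 0% = enzyme with DMSO only and 100% = wells lacking enzyme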
* marks the source's active call; other numbers are inactive results; · = no result shown.

SMILES | SENP1 inh | FAS TE block | Arr AP2 block | GASC-1 inh | FAS-TE conf
O=C1CCCC(O)=C1N=Nc1ccc(Cl)c(Cl)c1 | 2 | 5 | · | 1 | ·
O=C(COc1cccc(Cl)c1)Nc1nc(-c2ccc(S(=O)(=O)N3CCOCC3)cc2)cs1 | 2 | 66* | -6 | 20 | 23*
O=C(NC1CCCCC1)c1sc(=S)n2c1[nH]c(=O)c1ccccc12 | 0 | 29 | 6 | 5 | ·
COc1ccc(-c2csc3nc(-c4ccccc4F)oc(=O)c23)cc1 | 6 | 62* | -15 | 5 | 51*
CC(/C=C1\SC(=S)N(c2ccc(C(=O)O)cc2)C1=O)=C\c1ccccc1 | 2 | 90* | 0 | 3 | 14
COc1ccccc1N1CCN(C(=O)CCCn2c(=S)[nH]c3ccccc3c2=O)CC1 | 0 | 53* | · | · | 20
CN(C(=O)c1cccc(NC(=O)Cc2ccc(NC(=O)C3CCN(S(=O)(=O)c4cccc([N+](=O)[O-])c4)CC3)cc2)c1)C1CCCC1 | 3 | 59* | 29 | · | 25
Cc1ccc(OCCCC(=O)Nc2ccc3c(c2)OCO3)cc1 | -1 | -4 | 1 | 3 | ·
COc1ccc(CNC(=S)Nc2ccc(S(N)(=O)=O)cc2)cc1 | -3 | -1 | 0 | 2 | ·
COc1ccc(S(=O)(=O)N(C(=O)c2ccco2)c2cc3sc(=O)oc3c3ccccc23)cc1 | 6 | 90* | 2 | 21 | 33
CC(=O)Nc1ccc(NC(=O)c2ccccc2S(=O)(=O)c2ccc([N+](=O)[O-])cc2)cc1 | 4 | 59* | 1 | 4 | 64*
COc1ccc(S(=O)(=O)Nc2cccc3c2O[C@H](CN(C)Cc2ccc(-c4ccccc4)cc2)[C@@H](C)CN([C@H](C)CO)C3=O)cc1 | -1 | 24 | · | -4 | ·
Nc1ccc(S(=O)(=O)C(F)(F)F)cc1N | -30 | -2 | 19 | -23 | ·
Nc1ccc(C(=O)OCC(=O)N2c3ccccc3Sc3ccccc32)cc1[N+](=O)[O-] | -1 | 66* | -8 | -43 | 24
O=C1C(Cc2ccccc2)Nc2ncnc(N3CCN(c4ccccc4)CC3)c2N1Cc1ccc(Cl)cc1 (stereo not given) | 3 | 84* | 4 | -5 | -5
c1ccc(C[n+]2ccc3ccccc3c2)cc1 | 6 | -5 | 5 | 3 | ·
O=C(Nc1cnn(C23CC4CC(CC(C4)C2)C3)c1)c1cnn2c(C(F)(F)F)cc(-c3ccco3)nc12 | 3 | 61* | 25 | -16 | -1
O=C(COc1cc([N+](=O)[O-])cc2cccnc12)NCCC1=CCCCC1 | -1 | 83* | 16 | 0 | 87*
CC(=O)c1ccc(S(=O)(=O)Nc2ccc(Cl)c(S(=O)(=O)N3CCCC3)c2)cc1 | 1 | -4 | -4 | 11 | ·
O=C(NCCNC(=O)c1ccccc1Br)c1cccnc1 | -2 | -6 | 9 | 3 | ·
Cc1cc(C)n2c(NC3CCCCC3)c(-c3ccc(F)cc3)nc2n1 | -13 | 6 | · | · | ·
CCC(=O)Nc1c(-c2ccccc2Cl)c(=O)c2ccccc2n1C | 0 | -8 | 3 | 0 | ·
CC(C)Oc1ccc(/C=N/NC(=O)C(CSCc2ccccc2)NC(=O)c2ccc([N+](=O)[O-])cc2)cc1 (stereo not given) | 0 | 21 | 2 | 25 | ·
CC1CCCN(C(=O)COC(=O)c2cc([N+](=O)[O-])ccc2N2CCOCC2)C1 (stereo not given) | 1 | 81* | 9 | -2 | 84*
COc1ccccc1-c1c(C(F)(F)F)oc2cc(OC(=O)c3ccc([N+](=O)[O-])cc3)ccc2c1=O | -3 | 38 | 2 | -1 | ·
CC(=O)Nc1ccc(S(=O)(=O)N2CCC(C(=O)O)CC2)cc1 | -1 | -5 | -14 | 4 | ·
O=C(COC(=O)CCc1ccccc1)Nc1cc([N+](=O)[O-])ccc1F | 7 | 73* | 7 | -9 | 67*
CC(=O)OCC1O[C@@H](O[C@@H]2C[C@H]3C(C)(C)[C@H](OC(C)=O)CC[C@]3(C)[C@H]3CC[C@]45C[C@]4(CC[C@H]5[C@@H](C)C[C@@H](O)[C@H](O)C(C)(C)O)[C@@]32C)[C@H](O)[C@@H](O)[C@@H]1O (stereo not given in full) | · | · | · | -3 | ·
